Key:
hERG channels = hERG channels (Homo sapiens, UniProt Q12809); test: hERG channel block; assay type: biochemical; conditions: at a concentration of 10 μM or below
Caco-2 = Caco-2 bi-directional permeability assay; assay type: in vitro ADME
[1] = tested on: bacterial reverse mutation; test: Non-GLP in vitro bacterial reverse mutation; assay type: cell-based
MeV RdRp = MeV RdRp (Measles virus, UniProt P12576); test: Plasmid-based mini-replicon luciferase assay of RdRp activity in BSR-T7/5 cells; assay type: cell-based; conditions: 36 hours post-transfection; averages of three experiments
Chain of MeV RdRp (P12576 whole entry): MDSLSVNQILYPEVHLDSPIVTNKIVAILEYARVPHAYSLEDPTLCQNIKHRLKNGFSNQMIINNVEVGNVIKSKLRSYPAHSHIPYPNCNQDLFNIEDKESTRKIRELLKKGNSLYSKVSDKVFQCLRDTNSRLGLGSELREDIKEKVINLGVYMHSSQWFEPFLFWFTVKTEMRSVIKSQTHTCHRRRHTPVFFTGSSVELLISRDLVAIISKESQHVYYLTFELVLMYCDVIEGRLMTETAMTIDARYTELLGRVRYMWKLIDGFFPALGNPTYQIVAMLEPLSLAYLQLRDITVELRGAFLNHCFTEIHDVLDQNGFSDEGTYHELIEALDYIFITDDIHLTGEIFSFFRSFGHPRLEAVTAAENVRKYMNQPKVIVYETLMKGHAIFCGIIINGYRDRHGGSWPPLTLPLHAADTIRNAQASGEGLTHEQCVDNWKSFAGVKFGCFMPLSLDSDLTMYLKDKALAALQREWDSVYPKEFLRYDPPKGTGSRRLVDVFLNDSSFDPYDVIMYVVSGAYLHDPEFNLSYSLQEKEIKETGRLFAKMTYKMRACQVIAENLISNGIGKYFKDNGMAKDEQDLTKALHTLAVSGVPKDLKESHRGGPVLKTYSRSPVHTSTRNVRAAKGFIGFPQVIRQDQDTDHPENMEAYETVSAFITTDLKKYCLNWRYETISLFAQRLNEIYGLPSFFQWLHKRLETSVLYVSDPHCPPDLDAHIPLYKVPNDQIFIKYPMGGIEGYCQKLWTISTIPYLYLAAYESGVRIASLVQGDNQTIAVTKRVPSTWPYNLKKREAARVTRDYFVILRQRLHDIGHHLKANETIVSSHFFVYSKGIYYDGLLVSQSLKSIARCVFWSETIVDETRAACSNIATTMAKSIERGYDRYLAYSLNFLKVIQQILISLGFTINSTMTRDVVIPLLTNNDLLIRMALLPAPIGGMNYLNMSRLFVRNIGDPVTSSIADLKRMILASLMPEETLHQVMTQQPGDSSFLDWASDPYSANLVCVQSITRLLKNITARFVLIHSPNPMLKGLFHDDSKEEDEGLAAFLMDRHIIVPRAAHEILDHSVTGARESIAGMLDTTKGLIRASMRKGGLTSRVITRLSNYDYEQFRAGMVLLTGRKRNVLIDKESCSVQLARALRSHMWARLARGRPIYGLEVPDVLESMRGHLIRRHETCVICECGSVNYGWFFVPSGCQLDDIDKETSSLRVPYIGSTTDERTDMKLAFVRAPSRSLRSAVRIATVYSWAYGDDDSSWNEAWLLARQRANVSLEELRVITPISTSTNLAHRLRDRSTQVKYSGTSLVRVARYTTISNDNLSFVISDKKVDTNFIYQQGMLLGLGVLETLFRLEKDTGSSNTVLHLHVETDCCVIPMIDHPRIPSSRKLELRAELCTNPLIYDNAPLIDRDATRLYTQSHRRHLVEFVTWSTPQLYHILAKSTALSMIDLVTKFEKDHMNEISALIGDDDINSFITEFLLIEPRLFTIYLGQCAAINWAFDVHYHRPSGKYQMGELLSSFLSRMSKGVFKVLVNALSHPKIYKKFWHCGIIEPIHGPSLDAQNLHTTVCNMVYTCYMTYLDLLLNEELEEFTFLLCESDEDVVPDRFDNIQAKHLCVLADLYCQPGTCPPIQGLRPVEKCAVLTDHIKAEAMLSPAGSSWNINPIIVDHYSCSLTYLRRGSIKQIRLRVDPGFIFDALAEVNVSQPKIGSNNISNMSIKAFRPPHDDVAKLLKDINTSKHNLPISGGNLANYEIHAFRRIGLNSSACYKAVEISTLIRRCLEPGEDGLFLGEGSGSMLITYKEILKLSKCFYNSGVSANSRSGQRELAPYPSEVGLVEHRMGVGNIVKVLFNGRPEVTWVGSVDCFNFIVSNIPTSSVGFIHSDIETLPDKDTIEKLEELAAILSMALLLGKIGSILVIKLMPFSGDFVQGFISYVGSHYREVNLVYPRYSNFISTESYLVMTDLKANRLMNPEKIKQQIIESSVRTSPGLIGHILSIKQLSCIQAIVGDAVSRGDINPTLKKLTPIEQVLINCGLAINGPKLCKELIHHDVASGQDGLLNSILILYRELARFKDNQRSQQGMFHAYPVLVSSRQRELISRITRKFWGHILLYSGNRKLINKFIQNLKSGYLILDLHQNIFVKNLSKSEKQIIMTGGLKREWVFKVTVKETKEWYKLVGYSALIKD
Chain of MeV RdRp (P03422 whole entry, further chain): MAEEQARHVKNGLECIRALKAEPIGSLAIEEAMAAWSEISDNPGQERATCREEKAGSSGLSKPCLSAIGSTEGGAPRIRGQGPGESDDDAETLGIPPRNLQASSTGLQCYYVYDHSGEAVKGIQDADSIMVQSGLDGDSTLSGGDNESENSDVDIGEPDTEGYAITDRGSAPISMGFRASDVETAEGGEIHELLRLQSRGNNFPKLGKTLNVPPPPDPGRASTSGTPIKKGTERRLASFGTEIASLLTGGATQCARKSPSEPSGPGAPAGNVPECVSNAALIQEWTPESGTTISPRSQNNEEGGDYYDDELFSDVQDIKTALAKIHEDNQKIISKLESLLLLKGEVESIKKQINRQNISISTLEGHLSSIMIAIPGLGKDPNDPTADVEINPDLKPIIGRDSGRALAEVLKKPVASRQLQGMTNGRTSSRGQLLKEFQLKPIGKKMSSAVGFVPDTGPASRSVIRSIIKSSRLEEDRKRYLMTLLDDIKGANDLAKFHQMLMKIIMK
Procedure, shortened: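 BSR-T7/5 cells were transfected with plasmids encoding MeV L, N and P plus a firefly luciferase minigenome reporter, then incubated with a range of test compound concentrations or vehicle. Luciferase activity in cell lysates was read 36 h post-transfection and expressed relative to vehicle-treated samples. Dose-response inhibition curves were generated from the mean of three experiments ± SD.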

Chain of hERG channels (Q12809 whole entry): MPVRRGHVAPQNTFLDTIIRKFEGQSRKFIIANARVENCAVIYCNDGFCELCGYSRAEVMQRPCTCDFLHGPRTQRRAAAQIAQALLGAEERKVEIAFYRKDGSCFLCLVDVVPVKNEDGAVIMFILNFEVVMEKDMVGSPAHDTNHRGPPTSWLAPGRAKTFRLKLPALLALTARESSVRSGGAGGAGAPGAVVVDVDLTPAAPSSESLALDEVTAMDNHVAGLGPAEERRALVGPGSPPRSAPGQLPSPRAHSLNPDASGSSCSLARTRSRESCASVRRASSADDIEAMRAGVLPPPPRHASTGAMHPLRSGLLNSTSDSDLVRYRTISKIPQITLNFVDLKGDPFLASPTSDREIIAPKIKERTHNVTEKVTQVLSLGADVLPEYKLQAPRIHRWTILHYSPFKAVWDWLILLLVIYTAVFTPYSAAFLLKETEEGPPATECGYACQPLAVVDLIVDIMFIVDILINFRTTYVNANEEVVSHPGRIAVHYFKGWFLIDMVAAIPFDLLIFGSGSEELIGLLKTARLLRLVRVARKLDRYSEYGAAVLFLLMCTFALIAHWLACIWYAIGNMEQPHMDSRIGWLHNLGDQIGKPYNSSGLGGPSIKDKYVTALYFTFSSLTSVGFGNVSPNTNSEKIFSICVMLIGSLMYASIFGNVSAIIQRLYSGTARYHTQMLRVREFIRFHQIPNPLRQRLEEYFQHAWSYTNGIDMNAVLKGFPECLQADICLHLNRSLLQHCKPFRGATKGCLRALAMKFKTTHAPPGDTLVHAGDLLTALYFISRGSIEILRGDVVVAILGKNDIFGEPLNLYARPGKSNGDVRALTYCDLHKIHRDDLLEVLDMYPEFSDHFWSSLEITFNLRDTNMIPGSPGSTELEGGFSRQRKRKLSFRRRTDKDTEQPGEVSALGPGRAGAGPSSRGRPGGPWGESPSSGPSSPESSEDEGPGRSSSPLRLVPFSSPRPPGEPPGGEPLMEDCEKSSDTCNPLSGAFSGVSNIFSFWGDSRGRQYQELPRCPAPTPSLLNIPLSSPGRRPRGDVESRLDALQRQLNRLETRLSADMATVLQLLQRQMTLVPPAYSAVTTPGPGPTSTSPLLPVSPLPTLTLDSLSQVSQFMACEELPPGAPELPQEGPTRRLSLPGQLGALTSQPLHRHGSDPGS

Compound	hERG channel block (hERG channels)	permeability (Caco-2)	mutagenicity (Ames) [1]	inhibition of viral RdRp activity (relative luciferase activity) (MeV RdRp)
Cn1nc(C(F)(F)F)cc1C(=O)Nc1ccc(S(=O)(=O)N2CCCCC2)cc1 [Compound 2]	did not block	high permeability	non-mutagenic	dose-dependent inhibition
Cn1nc(C(F)(F)F)cc1C(=O)Nc1ccc(S(=O)(=O)N2CCCC[C@H]2CCN2CCOCC2)cc1 [Compound 2o, (S)-1-methyl-N-(4-((2-(2-morpholinoethyl)piperidin-1-yl)sulfonyl)phenyl)-3-(trifluoromethyl)-1H-pyrazole-5-carboxamid]		high permeability		dose-dependent inhibition
